Test results published in the M2OR odorant receptor database.

Experiments:
Settings in all cases: stereoisomer not certain
UniProt A2ATE5 = target: T1, UniProt A2ATE5
T1 sequence (whole entry): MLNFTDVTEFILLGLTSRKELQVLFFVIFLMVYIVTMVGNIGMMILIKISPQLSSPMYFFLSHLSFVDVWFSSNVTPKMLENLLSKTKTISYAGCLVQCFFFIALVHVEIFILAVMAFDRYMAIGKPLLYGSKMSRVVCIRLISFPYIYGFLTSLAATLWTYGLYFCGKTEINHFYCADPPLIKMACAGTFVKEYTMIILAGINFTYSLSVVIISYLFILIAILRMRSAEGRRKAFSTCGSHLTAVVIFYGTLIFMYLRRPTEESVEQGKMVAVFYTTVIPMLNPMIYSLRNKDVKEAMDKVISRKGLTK
How it was run: (§1)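 Values were gathered from published papers (main text and supplementary material), with extra details requested from the original authors when needed, and checked for typos and inconsistencies. Each receptor–molecule pair is called responsive (active) if the original authors judged the measured signal statistically different from baseline, and non-responsive (inactive) otherwise. Assay methods varied by source, often transient mammalian cell-line luciferase assays. Recorded details include cell line, G-protein, co-transfected protein and tags.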

UniProt A2AVB0 = target: T2, UniProt A2AVB0
T2 sequence (whole entry): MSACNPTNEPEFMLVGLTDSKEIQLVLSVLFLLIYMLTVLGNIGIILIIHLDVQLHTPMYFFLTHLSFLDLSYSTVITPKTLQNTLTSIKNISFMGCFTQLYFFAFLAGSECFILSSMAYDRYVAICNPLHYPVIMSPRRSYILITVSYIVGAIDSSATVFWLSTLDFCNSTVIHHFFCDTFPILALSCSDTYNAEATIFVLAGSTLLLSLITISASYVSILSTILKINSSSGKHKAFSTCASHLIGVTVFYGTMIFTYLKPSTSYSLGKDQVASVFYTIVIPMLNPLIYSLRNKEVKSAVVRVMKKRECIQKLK
How it was run: as §1

UniProt E1BM68 = target: T3, UniProt E1BM68
T3 sequence (whole entry): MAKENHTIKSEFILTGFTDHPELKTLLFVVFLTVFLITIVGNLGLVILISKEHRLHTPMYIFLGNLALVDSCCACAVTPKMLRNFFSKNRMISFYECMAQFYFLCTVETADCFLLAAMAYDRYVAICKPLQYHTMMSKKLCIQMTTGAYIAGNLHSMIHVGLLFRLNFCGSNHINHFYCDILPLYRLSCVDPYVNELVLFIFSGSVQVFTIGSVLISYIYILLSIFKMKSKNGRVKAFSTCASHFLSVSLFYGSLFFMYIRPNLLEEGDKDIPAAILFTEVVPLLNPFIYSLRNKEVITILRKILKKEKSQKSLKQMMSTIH
How it was run: as §1

UniProt E9PVX1 = target: T4, UniProt E9PVX1
T4 sequence (whole entry): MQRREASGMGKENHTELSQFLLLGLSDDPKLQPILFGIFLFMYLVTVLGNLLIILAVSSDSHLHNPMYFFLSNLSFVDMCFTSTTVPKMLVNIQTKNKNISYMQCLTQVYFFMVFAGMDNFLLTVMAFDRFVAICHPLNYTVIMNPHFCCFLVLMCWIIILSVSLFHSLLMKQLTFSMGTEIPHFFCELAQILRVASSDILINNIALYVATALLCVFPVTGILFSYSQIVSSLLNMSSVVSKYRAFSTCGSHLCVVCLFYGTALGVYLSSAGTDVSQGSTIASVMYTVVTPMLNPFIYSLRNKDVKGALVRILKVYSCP
How it was run: as §1

UniProt E9PZ66 = target: T5, UniProt E9PZ66
T5 sequence (whole entry): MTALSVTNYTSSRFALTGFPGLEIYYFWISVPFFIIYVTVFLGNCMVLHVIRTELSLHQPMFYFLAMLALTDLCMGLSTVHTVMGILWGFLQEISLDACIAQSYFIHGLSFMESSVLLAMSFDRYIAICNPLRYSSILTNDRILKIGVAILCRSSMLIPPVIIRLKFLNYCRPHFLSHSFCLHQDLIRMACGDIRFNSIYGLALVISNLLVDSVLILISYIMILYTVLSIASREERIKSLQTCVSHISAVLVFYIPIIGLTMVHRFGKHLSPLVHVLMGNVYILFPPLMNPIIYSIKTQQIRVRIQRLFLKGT
How it was run: as §1

UniProt E9Q4X7 = target: T6, UniProt E9Q4X7
T6 sequence (whole entry): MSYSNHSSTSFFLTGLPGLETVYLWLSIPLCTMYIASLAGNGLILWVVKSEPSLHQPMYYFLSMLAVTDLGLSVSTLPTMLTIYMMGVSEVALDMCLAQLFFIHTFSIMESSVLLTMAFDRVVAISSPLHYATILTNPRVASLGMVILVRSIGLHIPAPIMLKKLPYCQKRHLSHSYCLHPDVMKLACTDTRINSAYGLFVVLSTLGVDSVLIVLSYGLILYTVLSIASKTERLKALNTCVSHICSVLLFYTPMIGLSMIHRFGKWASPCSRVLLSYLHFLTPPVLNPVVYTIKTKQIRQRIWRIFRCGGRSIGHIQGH
How it was run: as §1

UniProt E9Q546 = target: T7, UniProt E9Q546
T7 sequence (whole entry): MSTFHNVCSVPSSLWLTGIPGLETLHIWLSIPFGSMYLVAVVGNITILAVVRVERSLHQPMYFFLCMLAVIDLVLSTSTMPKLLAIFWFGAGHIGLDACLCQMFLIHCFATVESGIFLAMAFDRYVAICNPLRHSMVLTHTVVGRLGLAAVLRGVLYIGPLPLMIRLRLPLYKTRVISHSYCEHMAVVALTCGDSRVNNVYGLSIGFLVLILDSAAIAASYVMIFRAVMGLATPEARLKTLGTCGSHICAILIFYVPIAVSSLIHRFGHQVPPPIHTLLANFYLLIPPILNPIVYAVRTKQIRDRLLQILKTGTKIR
How it was run: as §1

UniProt E9Q6Z7 = target: T8, UniProt E9Q6Z7
T8 sequence (whole entry): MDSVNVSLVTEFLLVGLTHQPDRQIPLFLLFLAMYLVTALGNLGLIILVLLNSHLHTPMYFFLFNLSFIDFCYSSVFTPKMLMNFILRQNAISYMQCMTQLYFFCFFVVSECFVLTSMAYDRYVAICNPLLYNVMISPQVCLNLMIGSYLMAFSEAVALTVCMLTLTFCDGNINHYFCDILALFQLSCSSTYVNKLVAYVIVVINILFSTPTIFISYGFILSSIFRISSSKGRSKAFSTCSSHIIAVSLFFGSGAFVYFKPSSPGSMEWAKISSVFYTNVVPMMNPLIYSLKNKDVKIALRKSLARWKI
How it was run: as §1

UniProt E9QAT7 = target: T9, UniProt E9QAT7
T9 sequence (whole entry): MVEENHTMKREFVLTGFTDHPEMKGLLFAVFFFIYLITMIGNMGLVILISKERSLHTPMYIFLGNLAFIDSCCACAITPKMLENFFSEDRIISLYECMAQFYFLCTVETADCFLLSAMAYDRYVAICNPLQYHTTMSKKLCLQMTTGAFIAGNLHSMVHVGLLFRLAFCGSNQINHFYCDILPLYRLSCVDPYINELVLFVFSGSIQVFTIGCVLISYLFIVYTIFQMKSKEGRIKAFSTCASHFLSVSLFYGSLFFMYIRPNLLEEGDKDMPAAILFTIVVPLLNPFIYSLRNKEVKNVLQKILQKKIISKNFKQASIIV
How it was run: as §1

UniProt E9PXN3 = target: T10, UniProt E9PXN3
T10 sequence (whole entry): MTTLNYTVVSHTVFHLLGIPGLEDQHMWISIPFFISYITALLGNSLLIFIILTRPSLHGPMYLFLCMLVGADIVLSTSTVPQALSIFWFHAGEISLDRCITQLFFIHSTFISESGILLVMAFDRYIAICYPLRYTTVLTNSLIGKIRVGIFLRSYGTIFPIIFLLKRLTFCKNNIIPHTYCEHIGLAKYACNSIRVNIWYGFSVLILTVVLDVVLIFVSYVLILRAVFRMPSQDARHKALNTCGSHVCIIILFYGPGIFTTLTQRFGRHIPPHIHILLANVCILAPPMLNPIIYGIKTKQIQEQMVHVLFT
How it was run: as §1

UniProt A2AVB5 = target: T11, UniProt A2AVB5
T11 sequence (whole entry): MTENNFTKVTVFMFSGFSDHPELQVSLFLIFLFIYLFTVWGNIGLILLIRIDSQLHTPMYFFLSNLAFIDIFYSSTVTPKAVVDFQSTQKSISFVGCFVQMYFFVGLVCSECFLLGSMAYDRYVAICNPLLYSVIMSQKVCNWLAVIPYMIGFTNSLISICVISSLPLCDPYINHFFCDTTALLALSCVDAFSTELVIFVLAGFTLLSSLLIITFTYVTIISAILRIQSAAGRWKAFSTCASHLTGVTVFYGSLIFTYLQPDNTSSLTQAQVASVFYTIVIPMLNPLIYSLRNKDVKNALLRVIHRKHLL
How it was run: as §1

UniProt B2RVX8 = target: T12, UniProt B2RVX8
T12 sequence (whole entry): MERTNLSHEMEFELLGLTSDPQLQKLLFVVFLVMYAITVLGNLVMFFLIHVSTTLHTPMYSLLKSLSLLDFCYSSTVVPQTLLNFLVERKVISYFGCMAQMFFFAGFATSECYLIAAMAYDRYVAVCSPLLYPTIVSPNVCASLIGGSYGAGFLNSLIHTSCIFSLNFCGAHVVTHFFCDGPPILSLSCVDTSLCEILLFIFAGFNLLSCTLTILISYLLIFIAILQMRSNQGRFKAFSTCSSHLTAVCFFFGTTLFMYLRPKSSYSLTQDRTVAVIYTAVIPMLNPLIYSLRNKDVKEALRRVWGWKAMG
How it was run: as §1

UniProt K7N609 = target: T13, UniProt K7N609
T13 sequence (whole entry): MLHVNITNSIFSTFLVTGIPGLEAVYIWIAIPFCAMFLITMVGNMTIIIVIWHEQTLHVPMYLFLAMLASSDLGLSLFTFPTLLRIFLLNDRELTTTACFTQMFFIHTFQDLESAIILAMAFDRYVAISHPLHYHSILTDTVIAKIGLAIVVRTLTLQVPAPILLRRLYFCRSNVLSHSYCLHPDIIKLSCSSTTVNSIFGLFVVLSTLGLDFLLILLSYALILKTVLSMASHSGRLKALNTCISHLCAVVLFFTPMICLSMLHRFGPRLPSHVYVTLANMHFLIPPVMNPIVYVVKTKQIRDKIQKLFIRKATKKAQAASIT
How it was run: as §1

Row | Compound | odorant receptor agonist call (UniProt A2ATE5) | odorant receptor agonist call (UniProt A2AVB0) | odorant receptor agonist call (UniProt E1BM68) | odorant receptor agonist call (UniProt E9PVX1) | odorant receptor agonist call (UniProt E9PZ66) | odorant receptor agonist call (UniProt E9Q4X7) | odorant receptor agonist call (UniProt E9Q546) | odorant receptor agonist call (UniProt E9Q6Z7) | odorant receptor agonist call (UniProt E9QAT7) | odorant receptor agonist call (UniProt E9PXN3) | odorant receptor agonist call (UniProt A2AVB5) | odorant receptor agonist call (UniProt B2RVX8) | odorant receptor agonist call (UniProt K7N609)
1 | COc1nccnc1C(C)C | inactive | inactive | active | inactive | inactive | inactive | inactive | inactive | inactive | – | – | – | –
2 | CCCCCCCCCCCO | inactive | inactive | – | inactive | inactive | inactive | inactive | inactive | – | inactive | – | – | –
3 | CCCC=O | inactive | inactive | – | inactive | inactive | inactive | inactive | inactive | – | – | – | – | –
4 | CCCCCCC(C=O)=Cc1ccccc1 | inactive | inactive | – | inactive | inactive | inactive | inactive | inactive | – | – | – | – | –
5 | C=C(C)C1CC=C(C)CC1 (stereo not given) | inactive | inactive | – | inactive | inactive | inactive | inactive | inactive | – | – | – | – | –
6 | CCCCC(C)=O | inactive | inactive | – | inactive | inactive | inactive | inactive | inactive | – | – | inactive | inactive | inactive
7 | CC(=O)OC1(C)CCC23CC1C(C)(C)C2CCC3C (stereo not given) | inactive | inactive | – | inactive | inactive | inactive | inactive | inactive | – | – | – | – | –
